Measurements from ChEMBL document CHEMBL1128562, “1-Phenyl-3-amino-1,2,3,4-tetrahydronaphthalenes and related derivatives as ligands for the neuromodulatory sigma 3 receptor: further structure-activity relationships” (J Med Chem, 1995).

Experiments:
[1] = biological target: D(1A) dopamine receptor (Rattus norvegicus) (UniProt P18901); assay: Binding affinity against Dopamine receptor D1 by using [3H]SCH-23390 as radioligand
Procedure, shortened: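 Rat corpus striatum homogenate (30 μg protein) in 10 mM Tris with 150 mM NaCl, pH 7.4. Incubated 30 min at 30 °C with 0.3 nM [3H]SCH-23390; 300 nM cis-(Z)-flupenthixol defined nonspecific binding. Test ligand at 6–8 concentrations (0.01–10 000 nM) in triplicate, then filtration and scintillation counting. IC50 from sigmoidal fit converted to K0.5 = IC50/(1 + L/KD); assay repeated twice, ± SEM.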

[2] = biological target: D(2) dopamine receptor (Rattus norvegicus) (UniProt P61169); assay: Binding affinity against Dopamine receptor D2 by using [3H]- radioligand
D(2) dopamine receptor (Rattus norvegicus), sequence (P61169 whole entry): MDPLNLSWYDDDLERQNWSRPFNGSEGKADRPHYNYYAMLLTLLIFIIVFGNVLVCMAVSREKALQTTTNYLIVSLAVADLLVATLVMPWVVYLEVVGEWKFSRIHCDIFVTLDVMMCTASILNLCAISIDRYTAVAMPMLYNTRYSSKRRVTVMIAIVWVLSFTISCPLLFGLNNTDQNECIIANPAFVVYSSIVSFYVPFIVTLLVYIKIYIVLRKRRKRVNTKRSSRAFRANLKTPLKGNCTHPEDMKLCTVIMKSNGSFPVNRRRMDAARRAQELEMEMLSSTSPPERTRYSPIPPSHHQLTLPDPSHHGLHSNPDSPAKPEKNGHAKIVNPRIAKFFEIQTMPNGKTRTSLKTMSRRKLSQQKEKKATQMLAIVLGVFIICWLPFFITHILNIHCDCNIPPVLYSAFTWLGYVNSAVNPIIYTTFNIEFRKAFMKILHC
Procedure, shortened: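 D2 competition assay on rat corpus striatum homogenate (30 μg protein) in 10 mM Tris/150 mM NaCl, pH 7.4, at 30 °C for 90 min. Radioligand was 0.065 nM [3H]emonapride (YM-09151); 250 nM (+)-butaclamol defined nonspecific binding. Six to eight test concentrations spanning 0.01–10 000 nM, in triplicate. Sigmoidal-fit IC50 converted to K0.5 via IC50/(1 + L/KD); repeated twice, ± SEM.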

[3] = biological target: D(3) dopamine receptor (Homo sapiens) (UniProt P35462); assay: Binding affinity against Dopamine receptor D3 by using [3H]- radioligand
D(3) dopamine receptor (Homo sapiens), sequence (P35462 whole entry, looked up): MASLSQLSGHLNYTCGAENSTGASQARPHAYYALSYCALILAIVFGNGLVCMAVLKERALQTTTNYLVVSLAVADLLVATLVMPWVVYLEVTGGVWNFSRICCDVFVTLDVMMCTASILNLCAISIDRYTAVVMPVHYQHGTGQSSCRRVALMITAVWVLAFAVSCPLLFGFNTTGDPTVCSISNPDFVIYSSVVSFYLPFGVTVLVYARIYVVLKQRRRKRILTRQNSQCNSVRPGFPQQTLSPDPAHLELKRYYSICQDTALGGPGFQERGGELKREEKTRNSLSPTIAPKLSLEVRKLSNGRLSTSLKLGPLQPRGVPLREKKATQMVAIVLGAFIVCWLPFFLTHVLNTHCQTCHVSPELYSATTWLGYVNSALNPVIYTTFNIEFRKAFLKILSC

[4] = Binding affinity against Sigma receptor type 3 by using [3H]-(-)-H2-PAT as radioligand; conditions: Rattus norvegicus
[5] = biological target: D(1A) dopamine receptor (Rattus norvegicus) (UniProt P18901)
[6] = biological target: D(2) dopamine receptor (Rattus norvegicus) (UniProt P61169)
[7] = biological target: Sigma non-opioid intracellular receptor 1 (Rattus norvegicus) (UniProt Q9R0C9)
Sigma non-opioid intracellular receptor 1 (Rattus norvegicus), sequence (Q9R0C9 whole entry): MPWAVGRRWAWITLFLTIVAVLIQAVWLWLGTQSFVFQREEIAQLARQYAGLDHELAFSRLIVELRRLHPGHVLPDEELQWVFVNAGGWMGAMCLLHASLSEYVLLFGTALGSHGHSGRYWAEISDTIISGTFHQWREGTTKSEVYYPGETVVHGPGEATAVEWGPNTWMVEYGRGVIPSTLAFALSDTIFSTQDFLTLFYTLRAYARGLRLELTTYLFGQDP

D(1A) dopamine receptor (Rattus norvegicus), sequence (P18901 whole entry): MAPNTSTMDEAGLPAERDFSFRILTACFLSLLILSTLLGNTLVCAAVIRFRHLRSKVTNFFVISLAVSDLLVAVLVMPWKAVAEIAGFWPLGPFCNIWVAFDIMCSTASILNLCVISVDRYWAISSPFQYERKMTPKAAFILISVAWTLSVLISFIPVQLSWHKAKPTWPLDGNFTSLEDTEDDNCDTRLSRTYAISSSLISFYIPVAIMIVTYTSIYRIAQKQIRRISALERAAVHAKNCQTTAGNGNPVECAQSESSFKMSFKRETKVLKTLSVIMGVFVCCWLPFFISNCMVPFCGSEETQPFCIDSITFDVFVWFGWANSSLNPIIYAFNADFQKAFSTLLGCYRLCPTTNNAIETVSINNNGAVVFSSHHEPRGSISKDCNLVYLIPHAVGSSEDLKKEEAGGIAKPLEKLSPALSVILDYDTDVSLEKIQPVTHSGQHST

SMILES | Ki 0.5 [1] [µM] | Ki 0.5 [2] [µM] | Ki 0.5 [3] [µM] | Ki 0.5 [4] [µM] | Ki 0.5 [5] [µM] | Ki 0.5 [6] [µM] | Ki 0.5 [7] [µM]
CN(C)[C@H]1Cc2ccccc2[C@@](C)(c2ccccc2)C1 | > 2.5 | > 5 | 1 | 0.0025 | – | – | –
c1ccc(CCCN[C@@H]2Cc3ccccc3[C@@H](c3ccccc3)C2)cc1 | > 5 | 5 | – | 2.53 | – | – | –
CN(CCCc1ccccc1)[C@@H]1Cc2ccccc2[C@@H](c2ccccc2)C1 | 0.38 | 0.54 | – | 0.3 | – | – | –
CN(C)[C@@H]1CCc2ccccc2[C@@H](c2ccccc2)C1 | > 5 | 5 | 1 | 0.0218 | – | – | –
CN(C)[C@@H]1Cc2ccccc2[C@@H](c2ccccc2)C1 (stereo in doubt; (+)-2) | > 5 | > 5 | 1 | 0.0135 | – | – | –
CN(CCCCc1ccccc1)[C@@H]1Cc2ccccc2[C@@H](c2ccccc2)C1 | 0.44 | 0.24 | – | 0.28 | – | – | –
CN(C)[C@@H]1Cc2ccccc2[C@@H](c2ccccc2)C1 (stereo in doubt; (-)-2) | > 5 | > 5 | > 1 | 0.0005 | – | – | –
CN(CCc1ccccc1)[C@@H]1Cc2ccccc2[C@@H](c2ccccc2)C1 | 0.054 | 0.37 | – | 0.15 | – | – | –
CN(C)[C@@H]1Cc2ccccc2[C@@H](c2ccccc2)C1 (stereo in doubt; 2) | 2.5 | 5 | 1 | 0.0011 | – | – | –
CN(C)[C@@H]1CCc2ccccc2[C@@H]1c1ccccc1 | > 5 | > 5 | > 1 | 1.3 | – | – | –
CN(C)[C@@H]1Cc2ccccc2[C@H](c2ccccc2)C1 | – | – | – | 0.074 | – | – | –
CN(C)[C@@H]1Cc2cc(Cl)c(O)cc2[C@@H](c2ccccc2)C1 | – | – | 0.3 | 0.0003 | 0.42 | 0.26 | 2

The next lines start with the values.

Ki 0.5 [1] [µM] | Ki 0.5 [2] [µM] | Ki 0.5 [3] [µM] | Ki 0.5 [4] [µM] | Ki 0.5 [5] [µM] | Ki 0.5 [6] [µM] | Ki 0.5 [7] [µM] | SMILES
> 5 | > 5 | > 1 | 0.12 | – | – | – | CN(C)[C@H]1CCc2ccccc2[C@H](c2ccccc2)C1
> 5 | > 5 | > 1 | 0.98 | – | – | – | CN(C)[C@@H]1CCc2ccccc2[C@H]1c1ccccc1
> 5 | > 2.5 | > 1 | 0.035 | – | – | – | C[N+](C)(C)[C@@H]1Cc2ccccc2[C@@H](c2ccccc2)C1
> 5 | > 5 | > 1 | 0.0182 | – | – | – | CN(C)[C@@H]1Cc2ccccc2[C@@](C)(c2ccccc2)C1
1.53 | 1.6 | – | 1.05 | – | – | – | c1ccc(CCCCN[C@@H]2Cc3ccccc3[C@@H](c3ccccc3)C2)cc1
> 5 | > 5 | > 1 | 0.12 | – | – | – | CN[C@@H]1Cc2ccccc2[C@@H](c2ccccc2)C1
